This is a sample that favours compounds with a hit; in the whole collection about 1.9% have one here.
SR-BI DiI inh: inhibitors of mouse SR-BI mediated HDL lipid uptake; Q61009; ldlA[mSR-BI] CHO cells, DiI-HDL uptake fluorescence, 3 h; inhibition, % at 12.5 µM; actives 0.96% (n = 320,000); AID 488896;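 active = mean replicate inhibition of at least 70% and a set share of replicates each scoring 70 or more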
Rin1-Abl PPI inh: human Rin1-Abl interaction inhibition; P00519+Q13671; TR-FRET Rin1/Abl binding, biochemical; inhibition, % at 7.35 µM; actives 0.4% (n = 360,000); AID 588664; in the data active = inhibition above about 5%, passing the limit was not always enough
GRK2 inh: inhibitors of human GRK2 displacing RNA aptamer; P25098; bead flow cytometry, FAM-aptamer displacement from GRK2; inhibition of aptamer binding, % at 10 µM; actives 0.59% (n = 330,000);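 active = inhibition of aptamer binding above 40%, roughly 3 SD of noise, on plates passing a quality check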;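 note: median bead fluorescence of bound FAM aptamer so fluorescent compounds give negative values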
SR-BI uptake up: SR-BI HDL lipid transfer activation. CHO ldlA[mSR-BI] cells, DiI-HDL uptake fluorescence, 3 h; 100 = double the neutral-control signal. activation, % at 12.5 µM. actives 0.096% (n = 320,000). AID 504775;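 active = mean replicate activation of at least 60% and every replicate at or above 60%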
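Test system: SR-BI-overexpressing, LDLR-lacking CHO cells; Also added: labelled HDL, 10 µg/mL; Measured by: bottom-read cell fluorescence after medium removal, ex 550/em 595 nm; Timing: 3 h uptake period with compound, 37 °C; Buffer or medium: F12, 0.5% BSA, 25 mM HEPES; Doses: single compound concentration, delivered by pin transfer.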
GRK2 inh confirm: human GRK2 inhibition confirmation, cherry pick 1 | shares compounds with GRK2 inh | bead-bound GRK2, FAM-aptamer displacement, flow cytometry | aptamer displacement, % at 10 µM | actives 4% (n = 2,000) | AID 504451;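 active = aptamer displacement above 40%, near three times the noise of non-fluorescent compounds, on plates passing quality checks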;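 note: negative values mostly reflect intrinsic compound fluorescence rather than true enhancement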
Aptamer quench SP: quenches fluorescent RNA aptamer, GRK2 hit artifact; shares compounds with GRK2 inh; 2,000 tested, under 10 active; Carboxyfluorescein RNA aptamer on beads, flow cytometry quenching; hits give low values; fluorescence response (% of DMSO), % at 10 µM;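 active = compounds that quench the bead-bound fluorescent RNA probe, cutting fluorescence to under half of the solvent control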;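 note: counterscreen run without GRK2 so only probe quenching by compound is measured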
GRK2 confirm 2: human GRK2 inhibition confirmation, cherry pick 2; shares compounds with GRK2 inh; inhibition of aptamer binding, % at 10 µM; bead-bound GRK2, FAM-aptamer displacement, flow cytometry; 360 tested, under 10 active;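 active = inhibition of aptamer binding above 40%, about triple the noise seen with nonglowing compounds, on plates passing quality control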;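 note: negative values mostly come from compounds that fluoresce themselves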
FAM quench CP2: aptamer fluorescence quenching in GRK2 counter-screen; shares compounds with GRK2 inh; carboxyfluorescein RNA aptamer beads, flow cytometry quenching; hits give low values; fluorescence response vs DMSO, % at 10 µM; 360 tested, under 10 active; AID 588494;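 active = response vs DMSO under 50%, meaning signal dropped by over half, treated as fluorescence quencher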;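 note: labelled aptamer on streptavidin beads without GRK2 as a quench counter-screen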
Hits are given with their value; 0 = inactive; - = no result given.

SMILES	SR-BI DiI inh	Rin1-Abl PPI inh	GRK2 inh	SR-BI uptake up	GRK2 inh confirm	Aptamer quench SP	others
CC(=O)Nc1cccc(-c2ccnc3c2CC(C(=O)NCc2cccs2)O3)c1 (stereo not drawn)	-	0	-	-	-	-
O=C(CC(=O)NC1CCCCC1)N/N=C/c1ccccc1[N+](=O)[O-]	0	0	0	0	-	-
Cc1cc(C)n(-c2ccc(C(=O)Nc3cc(C(F)(F)F)ccc3N3CCOCC3)cc2)n1	0	0	0	0	-	-
CCOC(=O)N1CCN(C(=O)CNC2CCCCCCC2)CC1	-	0	0	-	-	-
CSCc1cc(N(C)C)nc(SCc2ccc(Cl)c(Cl)c2)n1	0	0	76	0	0	0
O=C(NCCc1ccccc1C(F)(F)F)c1cc(COc2ccccc2)on1	-	0	-	-	-	-
COc1cc(/C=C2/C(=N)N3OC(C)=CC3=NC2=O)ccc1OCCOc1ccc(C)cc1	0	0	0	0	-	-
COc1ccc(C(=O)Nc2cccc(C(=O)NCc3ccco3)c2)cc1	0	0	0	0	0	0
O=c1c2cc([N+](=O)[O-])ccc2nc2n1CCCC2	0	0	64.0	0	0	0
O=C1C[C@@H]2C(=O)N(c3ccccc3)C(=O)[C@@H]2[C@@H]2CN(S(=O)(=O)c3ccccc3)[C@@H](c3ccccc3)[C@H]12	-	0	-	-	-	-
Cn1c(=O)c2c(ncn2CC(=O)Nc2cc(S(=O)(=O)N3CCCCC3)ccc2Cl)n(C)c1=O	0	0	0	0	-	-
Cc1ccc(NC(=O)CN2C(=O)N/C(=C/c3cc(C)n(-c4ccc(C(=O)O)cc4)c3C)C2=O)cc1	0	0	-	0	-	-
Cc1ccc(Nc2c([N+](=O)[O-])cc(C(=O)N3CC(=O)Nc4ccccc43)cc2[N+](=O)[O-])c(C)c1	75	0	100	0	0	0
COc1ccccc1C(=O)NNC(=O)c1cc2ccccc2cc1O	-	0	-	-	-	-
CC(C)c1ccc(Nc2ccc(C(=O)O)cc2[N+](=O)[O-])cc1	0	0	0	0	-	-
CSc1ccccc1C(=O)Nc1cccc(C)c1	0	0	97	0	0	0
O=C(Nc1ccnn1C1CCN(C(=O)c2cccnc2)CC1)c1cccc(F)c1	-	0	-	-	-	-
COC(=O)c1cccc(C23CC4(C2)[C@H](CN(CC2CCCCC2)[C@@H]4c2ccccc2)C3c2ccccc2)c1 (stereo partly drawn)	0	0	85	0	0	0
COc1ccc(NC(=S)NNc2ccc(S(=O)(=O)Nc3ccccc3C(=O)O)cc2[N+](=O)[O-])cc1	-	0	48.0	-	0	0
CC(=O)Nc1ccc2nc(NC(=O)c3cccs3)sc2c1	0	0	0	0	-	-
CCN(CC)C(=O)C1=C(C)N(CCCOC)C(=O)C(CC(=O)NCCCCc2ccccc2)C1 (stereo not drawn)	-	0	-	-	-	-
CC(=O)OC1C(=O)N(Cc2ccccc2)C1c1ccc(C)cc1 (stereo not drawn)	0	0	-	0	-	-
CCCn1c(SC(C)C(=O)NCC2CCCO2)nc2sc3c(c2c1=O)CCC3 (stereo not drawn)	0	0	0	0	-	-	GRK2 confirm 2=0;FAM quench CP2=0
Nc1nc(NC(=O)c2ccccc2)nn1-c1ccccc1	0	0	0	0	-	-
C/C=C/c1cccc(-c2nc(C(=O)NC3CCCC3)cc3c2[C@@H](CCO)N(S(=O)C(C)(C)C)C3)c1 (stereo partly drawn)	-	0	-	-	-	-
SMILES	SR-BI DiI inh	Rin1-Abl PPI inh	GRK2 inh	SR-BI uptake up	GRK2 inh confirm	Aptamer quench SP	others
CCc1nc2c(OCc3cc(Cl)cc(Cl)c3)cccn2c1N(C)C(=O)c1cccc(OC)c1	-	0	-	-	-	-
CCOC(=O)c1c(NC(=O)CSc2nc3ccccc3c(=O)n2-c2ccc(F)cc2)sc(C(C)=O)c1C	0	0	73.0	0	0	0
COn1c(-c2ccccc2)nc2c1CCc1c-2no[n+]1[O-]	0	0	0	0	-	-
CSc1ccc(C(=O)C2CCCN(C(=O)CCCn3cncn3)C2)cc1 (stereo not drawn)	0	0	76	0	0	0
COc1ccccc1NS(=O)(=O)c1cc(C(=O)N2CCCC2)ccc1F	0	0	-	0	-	-
Cc1cc(C)c(C)c(S(=O)(=O)N2CCN(C(=O)c3cc(S(=O)(=O)N4CCOCC4)ccc3F)CC2)c1C	0	0	0	0	0	0
COc1cccc(Oc2ccc(N/C=C/C(=O)C(C)(C)C)cc2)c1	0	0	88	0	0	0
CCCCn1c(N)c(-c2nc3ccccc3o2)c2c([N+](=O)[O-])nn(C)c(=O)c21	0	0	0	0	-	-
CC1(C(=O)Nc2ccc(Cl)cc2)Cc2c(-c3cccc(C(F)(F)F)c3)ccnc2O1 (stereo not drawn)	-	0	-	-	-	-

Source: PubChem (several laboratories)
